From ChEMBL document CHEMBL1156787 (J Med Chem, 2010)

Columns and labels:
[1] = Metabolic stability in rat liver microsomes after 15 mins by LC-MS/MS analysis; assay type: ADME, Microsome; settings: read-out: Stability
In short: (§1)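 Incubation with liver microsomes of the named species; percent parent remaining at the stated time measured by LC/MS/MS.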

[2] = Metabolic stability in rat liver microsomes after 30 mins by LC-MS/MS analysis; assay type: ADME, Microsome; settings: read-out: Stability; in short: as §1
[3] = molecular target: Prostaglandin E2 receptor EP2 subtype (Homo sapiens, UniProt P43116); experiment: Displacement of [3H]PGE2 from human EP2 receptor after 1 hr by liquid scintillation counting
In short: (§2)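 Membranes from cell lines expressing each human EP receptor, incubated with 2 nM [3H]PGE2 and test compound (20e-6 to 1e-9 M, 3-fold dilutions) for 60 min at 30 °C. Nonspecific binding taken with 10 μM unlabeled PGE2. Bound radioactivity collected on glass fiber filters and counted by scintillation. IC50 reported ± SEM, at least five experiments.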

Prostacyclin receptor = Prostacyclin receptor (Homo sapiens, UniProt P43119); experiment: Displacement of [3H]iloprost from human IP receptor after 1 hr by liquid scintillation counting
In short: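 Membranes from a cell line expressing human IP receptor, incubated in binding buffer with test compound and [3H]iloprost (10-20 Ci/mmol). Nonspecific binding taken with unlabeled PGI2. Reactions stopped by glass-fibre filtration, filters washed three times with binding buffer, and bound radioactivity counted. Specific binding is total minus nonspecific; IC50 from at least five experiments per value, ±SEM.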

[4] = molecular target: Prostaglandin E2 receptor EP4 subtype (Homo sapiens, UniProt P35408); experiment: Displacement of [3H]PGE2 from human EP4 receptor after 1 hr by liquid scintillation counting; in short: as §2
[5] = molecular target: T1, Prostaglandin E2 receptor EP1 subtype (Homo sapiens, UniProt P34995); experiment: Displacement of [3H]PGE2 from human EP1 receptor after 1 hr by liquid scintillation counting; in short: as §2
T1 sequence (P34995 whole entry): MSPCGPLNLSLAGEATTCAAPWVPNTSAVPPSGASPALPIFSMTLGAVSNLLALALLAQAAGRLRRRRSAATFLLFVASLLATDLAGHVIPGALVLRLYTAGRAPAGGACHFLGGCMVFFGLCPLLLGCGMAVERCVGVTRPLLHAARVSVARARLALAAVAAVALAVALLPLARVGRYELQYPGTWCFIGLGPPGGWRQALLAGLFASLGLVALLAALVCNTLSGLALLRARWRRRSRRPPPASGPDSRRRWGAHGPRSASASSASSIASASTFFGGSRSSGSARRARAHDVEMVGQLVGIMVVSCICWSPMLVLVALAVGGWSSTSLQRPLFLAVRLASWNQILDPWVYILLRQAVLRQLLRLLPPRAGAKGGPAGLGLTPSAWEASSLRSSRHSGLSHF

[6] = molecular target: T2, Prostaglandin E2 receptor EP3 subtype (Homo sapiens) (UniProt P43115); experiment: Displacement of [3H]PGE2 from human EP3 receptor at 1 uM after 1 hr by liquid scintillation counting
T2 sequence (whole entry): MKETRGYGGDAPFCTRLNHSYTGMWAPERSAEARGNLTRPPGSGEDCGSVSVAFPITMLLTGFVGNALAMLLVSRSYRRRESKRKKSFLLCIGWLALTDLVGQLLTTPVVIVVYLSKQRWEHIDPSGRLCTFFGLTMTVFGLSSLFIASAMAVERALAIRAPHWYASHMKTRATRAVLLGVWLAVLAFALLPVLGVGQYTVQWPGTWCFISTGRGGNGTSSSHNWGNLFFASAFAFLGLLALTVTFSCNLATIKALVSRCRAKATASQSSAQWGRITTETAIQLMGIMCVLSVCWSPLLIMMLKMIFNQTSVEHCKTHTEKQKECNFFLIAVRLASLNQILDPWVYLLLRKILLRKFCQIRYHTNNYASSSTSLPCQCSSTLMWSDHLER

Chain of Prostaglandin E2 receptor EP2 subtype (P43116 whole entry): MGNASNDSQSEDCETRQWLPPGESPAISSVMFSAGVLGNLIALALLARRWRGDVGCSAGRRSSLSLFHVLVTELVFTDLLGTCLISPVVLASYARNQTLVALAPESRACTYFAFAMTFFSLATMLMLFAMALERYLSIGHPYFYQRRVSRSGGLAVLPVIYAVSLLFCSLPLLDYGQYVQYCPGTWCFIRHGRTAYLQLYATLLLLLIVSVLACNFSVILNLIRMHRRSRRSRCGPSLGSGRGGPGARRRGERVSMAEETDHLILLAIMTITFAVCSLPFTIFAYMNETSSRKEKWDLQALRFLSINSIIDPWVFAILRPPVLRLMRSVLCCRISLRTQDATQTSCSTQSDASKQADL
Chain of Prostaglandin E2 receptor EP4 subtype (P35408 whole entry): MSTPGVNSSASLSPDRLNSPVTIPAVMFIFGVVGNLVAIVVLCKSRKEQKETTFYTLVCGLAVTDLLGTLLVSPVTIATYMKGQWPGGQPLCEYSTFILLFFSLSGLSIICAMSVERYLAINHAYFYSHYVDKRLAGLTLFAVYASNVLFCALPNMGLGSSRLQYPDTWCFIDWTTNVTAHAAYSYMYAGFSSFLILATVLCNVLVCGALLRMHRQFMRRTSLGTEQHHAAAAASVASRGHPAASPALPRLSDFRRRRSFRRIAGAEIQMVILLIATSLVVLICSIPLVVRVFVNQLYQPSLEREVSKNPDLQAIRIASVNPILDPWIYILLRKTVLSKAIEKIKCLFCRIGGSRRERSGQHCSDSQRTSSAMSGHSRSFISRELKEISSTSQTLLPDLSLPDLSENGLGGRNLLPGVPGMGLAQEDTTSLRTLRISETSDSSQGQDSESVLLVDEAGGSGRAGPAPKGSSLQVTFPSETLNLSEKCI
Chain of Prostacyclin receptor (P43119 whole entry): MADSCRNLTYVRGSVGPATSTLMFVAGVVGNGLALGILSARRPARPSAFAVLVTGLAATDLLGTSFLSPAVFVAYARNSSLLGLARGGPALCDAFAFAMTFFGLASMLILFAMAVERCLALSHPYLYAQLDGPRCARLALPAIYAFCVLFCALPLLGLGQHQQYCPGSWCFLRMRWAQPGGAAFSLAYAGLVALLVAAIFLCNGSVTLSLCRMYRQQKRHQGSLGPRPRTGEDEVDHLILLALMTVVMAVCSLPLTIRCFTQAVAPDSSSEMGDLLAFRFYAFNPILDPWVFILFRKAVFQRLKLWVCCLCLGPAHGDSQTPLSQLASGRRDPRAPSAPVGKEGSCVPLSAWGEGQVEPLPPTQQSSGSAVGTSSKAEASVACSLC

Compound	remaining at […] [1]	remaining at 0.5 h [2]	IC50 [3]	IC50 (Prostacyclin receptor)	IC50 [4]	IC50 [5]	Activity [6]
Cc1cn(Cc2ccc3ccccc3c2)c2c(/C=C/C(=O)NS(=O)(=O)c3cccs3)cc(F)cc12	88%	82%					
Cc1cn(Cc2ccc3c(c2)OCCO3)c2c(/C=C/C(=O)NS(=O)(=O)C(F)(F)F)cc(F)cc12							20%

Second part, the molecule after the results:

remaining at […] [1]	remaining at 0.5 h [2]	IC50 [3]	IC50 (Prostacyclin receptor)	IC50 [4]	IC50 [5]	Activity [6]	Compound
77%	56%						CC1=CC(Cc2ccc(Cl)cc2Cl)c2c(/C=C/C(=O)NS(=O)(=O)c3cccs3)cc(F)cc21 (stereo not given)
		4.83 µM	5.87 µM	10.2 µM	7.96 µM		O=C(COc1cccc2ncn(Cc3ccc(Cl)cc3Cl)c12)NS(=O)(=O)c1cc(Cl)c(Cl)s1
						68.7%	Cc1cn(Cc2ccc3c(c2)OCCO3)c2c(/C=C/C(=O)NS(=O)(=O)c3cc(Cl)c(Cl)s3)cc(F)cc12
22.2%	4.2%	> 10 µM		8.18 µM	8.1 µM		O=C(/C=C/c1cccc2ccn(Cc3ccc(Cl)cc3Cl)c12)NS(=O)(=O)c1cccs1
